Test results published in ChEMBL document CHEMBL1156074, “Diazo transfer-click reaction route to new, lipophilic teicoplanin and ristocetin aglycon derivatives with high antibacterial and anti-influenza virus activity: an aggregation and receptor binding study” (J Med Chem, 2009).
Converted amounts (≈) assume the structure as drawn. The source made the active and inactive calls.

Legend:
H3N2 subtype [1] = test: Antiviral activity against Influenza A virus (A/Hong Kong/7/87(H3N2)) assessed as inhibition of virus-induced cytopathic effect by cell-based assay; type: functional, organism-based; conditions: A/Hong Kong/7/1987(H3N2)
Outline: (§1)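 Virus-induced cytopathic effect is scored visually in infected cell cultures. EC50 is defined as the compound concentration producing 50% inhibition of the CPE. A compound is recorded as not active when there is no inhibition at the highest concentration tested or at a subtoxic concentration.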

Influenza B virus [2] = test: Antiviral activity against Influenza B virus (B/Hong Kong/5/72) assessed as inhibition of virus-induced cytopathic effect at highest concentration by cell-based assay; type: functional; conditions: B/Hong Kong/05/1972; outline: as §1
Influenza A virus [3] = test: Antiviral activity against Influenza A virus (A/Puerto Rico/8/34(H1N1)) assessed as cell viability by cell-based MTS assay; type: functional, organism-based; conditions: A/Puerto Rico/8/1934(H1N1)
Outline: (§2)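 Cell-based influenza assay. The read-out is cell viability by the colorimetric formazan-based MTS assay. EC50 is the concentration giving 50% inhibition of the virus-induced cytopathic effect.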

Influenza A virus [4] = test: Antiviral activity against Influenza A virus (A/Puerto Rico/8/34(H1N1)) assessed as inhibition of virus-induced cytopathic effect by cell-based assay; type: functional, organism-based, A/Puerto Rico/8/1934(H1N1); outline: as §1
Influenza B virus [5] = test: Antiviral activity against Influenza B virus (B/Hong Kong/5/72) assessed as cell viability at subtoxic concentration by cell-based MTS assay; type: functional; conditions: B/Hong Kong/05/1972
H3N2 subtype [6] = test: Antiviral activity against Influenza A virus (A/Hong Kong/7/87(H3N2)) assessed as cell viability by cell-based MTS assay; type: functional, organism-based; conditions: A/Hong Kong/7/1987(H3N2); outline: as §2
Enterococcus = test: Antibacterial activity against vancomycin and teicoplanin-resistant Enterococcus harboring vanA resistance gene; type: functional
Influenza B virus [7] = test: Antiviral activity against Influenza B virus (B/Hong Kong/5/72) assessed as cell viability by cell-based MTS assay; type: functional; conditions: B/Hong Kong/05/1972; outline: as §2
Influenza B virus [8] = test: Antiviral activity against Influenza B virus (B/Hong Kong/5/72) assessed as inhibition of virus-induced cytopathic effect by cell-based assay; type: functional; conditions: B/Hong Kong/05/1972; outline: as §1
Bacillus subtilis [9] = test: Antibacterial activity against Bacillus subtilis ATCC 6633 after 18 hrs by broth microdilution method; type: functional; conditions: ATCC 6633, 18 h
Staphylococcus aureus [10] = test: Antibacterial activity against methicillin-sensitive Staphylococcus aureus ATCC 33591 after 18 hrs by broth microdilution method; type: functional; conditions: ATCC 33591, 18 h
[11] = system: Staphylococcus epidermidis; test: Antibacterial activity against biofilm of Staphylococcus epidermidis ATCC 35984 after 18 hrs by broth microdilution method; type: functional; conditions: RP62A
Enterococcus faecalis [12] = test: Antibacterial activity against vancomycin-resistant and teicoplanin-sensitive Enterococcus faecalis ATCC 51299 harboring vanB gene after 18 hrs by broth microdilution method; type: functional; conditions: ATCC 51299, 18 h
Staphylococcus aureus [13] = test: Antibacterial activity against methicillin-sensitive Staphylococcus aureus ATCC 29213 after 18 hrs by broth microdilution method; type: functional; conditions: ATCC 29213, 18 h
Enterococcus faecalis [14] = test: Antibacterial activity against vancomycin and teicoplanin-sensitive Enterococcus faecalis ATCC 29212 after 18 hrs by broth microdilution method; type: functional; conditions: ATCC 29212, 18 h
Enterococcus faecalis [15] = test: Antibacterial activity against vancomycin and teicoplanin-resistant Enterococcus faecalis 15376 harboring vanA gene after 18 hrs by broth microdilution method; type: functional; conditions: Enterococcus faecalis, 15376, 18 h
[16] = system: Staphylococcus epidermidis; test: Antibacterial activity against Staphylococcus epidermidis after 18 hrs by broth microdilution method; type: functional
[17] = Octanol-aqueous buffer partition coefficient, log P at pH 7 by shake-flask method; type: physicochemical
Enterococcus faecalis [18] = test: Bactericidal activity against vancomycin and teicoplanin-sensitive Enterococcus faecalis ATCC 29212 after overnight incubation; type: functional
[19] = system: Staphylococcus epidermidis; test: Bactericidal activity against biofilm of Staphylococcus epidermidis ATCC 35984 after overnight incubation; type: functional; conditions: RP62A
Staphylococcus aureus [20] = test: Bactericidal activity against methicillin-sensitive Staphylococcus aureus ATCC 33591 after overnight incubation; type: functional
Bacillus subtilis [21] = test: Bactericidal activity against Bacillus subtilis ATCC 6633 after overnight incubation; type: functional
Influenza A virus [22] = test: Antiviral activity against Influenza A virus (A/Puerto Rico/8/34(H1N1)) assessed as inhibition of virus-induced cytopathic effect at highest concentration by cell-based assay; type: functional, organism-based; conditions: A/Puerto Rico/8/1934(H1N1); outline: as §1
H3N2 subtype [23] = test: Antiviral activity against Influenza A virus (A/Hong Kong/7/87(H3N2)) assessed as inhibition of virus-induced cytopathic effect at highest concentration by cell-based assay; type: functional, organism-based; conditions: A/Hong Kong/7/1987(H3N2); outline: as §1
Enterococcus faecalis [24] = test: Bactericidal activity against vancomycin and teicoplanin-resistant Enterococcus faecalis 15376 harboring vanA gene after overnight incubation; type: functional
Enterococcus faecalis [25] = test: Bactericidal activity against vancomycin-resistant and teicoplanin-sensitive Enterococcus faecalis ATCC 51299 harboring vanB gene after overnight incubation; type: functional
H3N2 subtype [26] = test: Antiviral activity against Influenza A virus (A/Hong Kong/7/87(H3N2)) assessed as cell viability at subtoxic concentration by cell-based MTS assay; type: functional, organism-based; conditions: A/Hong Kong/7/1987(H3N2)
Staphylococcus aureus [27] = test: Bactericidal activity against methicillin-sensitive Staphylococcus aureus ATCC 29213 after overnight incubation; type: functional
[28] = system: Staphylococcus epidermidis; test: Bactericidal activity against Staphylococcus epidermidis after overnight incubation; type: functional
Influenza A virus [29] = test: Antiviral activity against Influenza A virus (A/Puerto Rico/8/34(H1N1)) assessed as cell viability at subtoxic concentration by cell-based MTS assay; type: functional, organism-based; conditions: A/Puerto Rico/8/1934(H1N1)
[30] = Influenza A virus, A/Puerto Rico/8/1934(H1N1)

## NC12CC3CC(CC(C3)C1)C2 [AMANTADINE]
H3N2 subtype [1]
  EC50: 0.8 µM
Influenza B virus [2]
  inhibition: inactive
Influenza A virus [3]
  EC50: 35 µM
Influenza A virus [4]; [30]
  EC50: 45 µM
Influenza B virus [5]
  inhibition: inactive
H3N2 subtype [6]
  EC50: 0.4 µM

## CN[C@H](CC(C)C)C(=O)N[C@H]1C(=O)N[C@@H](CC(N)=O)C(=O)N[C@H]2C(=O)N[C@H]3C(=O)N[C@H](C(=O)N[C@H](C(=O)O)c4cc(O)cc(O)c4-c4cc3ccc4O)[C@H](O[C@H]3C[C@](C)(N)[C@@H](O)[C@H](C)O3)c3ccc(c(Cl)c3)Oc3cc2cc(c3O[C@@H]2O[C@H](CO)[C@@H](O)[C@H](O)[C@H]2O[C@H]2C[C@](C)(NCc3ccc(-c4ccc(Cl)cc4)cc3)[C@@H](O)[C@H](C)O2)Oc2ccc(cc2Cl)[C@H]1O [ORITAVANCIN]
Enterococcus
  MIC: < 1 µg/mL

## NC(=O)c1ncn([C@@H]2O[C@H](CO)[C@@H](O)[C@H]2O)n1 [RIBAVIRIN]
H3N2 subtype [1]
  EC50: 9 µM
Influenza B virus [7]
  EC50: 3.6 µM
Influenza B virus [8]
  EC50: 9 µM
Influenza A virus [3]
  EC50: 9.7 µM
Influenza A virus [4]
  EC50: 9 µM
H3N2 subtype [6]
  EC50: 6 µM

## CCCCCCCCCCOCc1cn([C@H]2C(=O)N[C@H]3C(=O)N[C@H](C(=O)N[C@H]4C(=O)N[C@H]5C(=O)N[C@H](C(=O)N[C@@H](C(=O)OC)c6cc(O)cc(O)c6-c6cc5ccc6O)[C@H](O)c5ccc(cc5)Oc5cc4cc(c5O)Oc4ccc(cc4)[C@H]3O)c3cc(O)c(C)c(c3)Oc3cc2ccc3O)nn1
Bacillus subtilis [9]
  MIC: > 256 µg/mL
Staphylococcus aureus [10]
  MIC: > 256 µg/mL
H3N2 subtype [1]
  EC50: 0.2 µM
[11]
  MIC: > 256 µg/mL
Enterococcus faecalis [12]
  MIC: > 256 µg/mL
Staphylococcus aureus [13]
  MIC: > 256 µg/mL
Influenza B virus [7]
  EC50: 0.2 µM
Enterococcus faecalis [14]
  MIC: > 256 µg/mL
Enterococcus faecalis [15]
  MIC: > 256 µg/mL
[16]
  MIC: > 256 µg/mL
Influenza B virus [8]
  EC50: 0.2 µM
Influenza A virus [3]
  EC50: 0.1 µM
Influenza A virus [4]; [30]
  EC50: 0.1 µM
H3N2 subtype [6]
  EC50: 0.5 µM

## CC(N)C12CC3CC(CC(C3)C1)C2 (configuration not stated) [RIMANTADINE]
H3N2 subtype [1]
  EC50: 0.1 µM
Influenza B virus [2]
  inhibition: inactive
Influenza A virus [3]
  EC50: 13 µM
Influenza A virus [4]; [30]
  EC50: 10 µM
Influenza B virus [5]
  inhibition: inactive
H3N2 subtype [6]
  EC50: 0.2 µM

## COC(=O)[C@@H]1NC(=O)[C@H]2NC(=O)[C@H](NC(=O)[C@@H]3NC(=O)[C@H]4NC(=O)[C@H](NC(=O)[C@H](N=[N+]=[N-])c5ccc(O)c(c5)Oc5cc4cc(O)c5C)[C@H](O)c4ccc(cc4)Oc4cc3cc(c4O)Oc3ccc(cc3)[C@H]2O)c2ccc(O)c(c2)-c2c(O)cc(O)cc21
Influenza B virus [2]
  inhibition: inactive
[17]
  logD: 0.29
Influenza B virus [5]
  inhibition: inactive

## COC(=O)[C@H]1NC(=O)[C@H]2NC(=O)[C@H](NC(=O)[C@@H]3NC(=O)[C@H]4NC(=O)[C@H](NC(=O)[C@H](N=[N+]=[N-])c5ccc(O)c(c5)Oc5cc4cc(O)c5C)[C@H](O)c4ccc(cc4)Oc4cc3cc(c4O)Oc3ccc(cc3)[C@H]2O)c2ccc(O)c(c2)-c2c(O)cc(O)cc21
H3N2 subtype [1]
  EC50: 20 µM
Influenza A virus [3]
  EC50: 8.8 µM
Influenza A virus [4]; [30]
  EC50: 9 µM
H3N2 subtype [6]
  EC50: 9.2 µM

## CCCCCCCCCCOCc1cn([C@H]2C(=O)N[C@@H]3Cc4ccc(c(Cl)c4)Oc4cc5cc(c4O)Oc4ccc(cc4Cl)[C@@H](O[C@@H]4O[C@H](CO)[C@@H](O)[C@H](O)[C@H]4NC(C)=O)[C@@H]4NC(=O)[C@H](NC(=O)[C@@H]5NC(=O)[C@@H](NC3=O)c3cc(O)cc(c3)Oc3cc2ccc3O)c2ccc(O)c(c2)-c2c(O)cc(O)cc2[C@H](C(=O)OC)NC4=O)nn1
Enterococcus faecalis [18]
  MBC: 256 µg/mL (≈ 156 µM)
Bacillus subtilis [9]
  MIC: 2 µg/mL (≈ 1.22 µM)
Staphylococcus aureus [10]
  MIC: 0.5 µg/mL (≈ 0.305 µM)
[11]
  MIC: 1 µg/mL (≈ 0.61 µM)
[19]
  MBC: 1 µg/mL (≈ 0.61 µM)
Staphylococcus aureus [20]
  MBC: 0.5 µg/mL (≈ 0.305 µM)
Bacillus subtilis [21]
  MBC: 4 µg/mL (≈ 2.44 µM)
Enterococcus faecalis [12]
  MIC: 2 µg/mL (≈ 1.22 µM)
Influenza A virus [22]
  inhibition: inactive
Influenza B virus [2]
  inhibition: inactive
Staphylococcus aureus [13]
  MIC: 1 µg/mL (≈ 0.61 µM)
H3N2 subtype [23]
  inhibition: inactive
Enterococcus faecalis [14]
  MIC: 2 µg/mL (≈ 1.22 µM)
Enterococcus faecalis [15]
  MIC: 2 µg/mL (≈ 1.22 µM)
[16]
  MIC: 1 µg/mL (≈ 0.61 µM)
Enterococcus faecalis [24]
  MBC: 256 µg/mL (≈ 156 µM)
Enterococcus faecalis [25]
  MBC: 128 µg/mL (≈ 78.1 µM)
H3N2 subtype [26]
  inhibition: inactive
Staphylococcus aureus [27]
  MBC: 1 µg/mL (≈ 0.61 µM)
[28]
  MBC: 1 µg/mL (≈ 0.61 µM)
Influenza B virus [5]
  inhibition: inactive
Influenza A virus [29]
  inhibition: inactive
